Reference: ChEMBL document CHEMBL4145692, “Discovery of a Locally and Orally Active CXCL12 Neutraligand (LIT-927) with Anti-inflammatory Effect in a Murine Model of Allergic Airway Hypereosinophilia” (J Med Chem, 2018)
Values after ≈ are worked out from the molar mass of the structure shown. Active and inactive are the calls of the source. The calls are words filed in the database; no cut-off is given here.

Key:
Mus musculus [1] = assay: Inhibition of eosinophil infiltration in Balb/c mouse model of 8 day model of allergic eosinophilic airway inflammation at 300 nmol/kg dosed intranasally 2 hrs before ovalbumin challenge by hemocytometry; type: functional; conditions: inhaled or nasal
Method in brief: (§1)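 OVA/alum-sensitized Balb/c mice challenged intranasally with OVA on days 5–7. Compounds at 300 nmol/kg in 10% PBS/Cdx given intranasally 2 h before each challenge. BAL 24 h after the last challenge; eosinophils, neutrophils and lymphocytes counted by hemocytometer and differential cytospin; n=6/group.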

Mus musculus [2] = assay: Toxicity in Balb/c mouse model of hypereosinophilia assessed as induction of liver lesions at 350 umol/kg, ip dosed daily 2 hrs before allergen challenge for […] and measured 24 hrs after last dose by Gomori's trichrome staining based histological analysis; type: organism-based; conditions: in vivo
[3] = Kinetic solubility in pH 7.4 HEPES-BSA buffer at 5 uM incubated for 24 hrs at 20 degC by HPLC method; type: physicochemical; conditions: read-out: Kinetic_solubility
Method in brief: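 Compound added from 10 mM DMSO stock to 5 μM in pH 7.4 HEPES-BSA buffer (1 g/L BSA), shaken 24 h at 20 °C. After centrifugation, supernatant concentration measured by HPLC against 5 and 10 μM standards.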

Mus musculus [4] = assay: Anti-inflammatory activity in Balb/c mouse model of hypereosinophilia assessed as inhibition of eosinophil infiltration at 350 umol/kg, ip dosed 2 hrs before allergen challenge; type: functional
Method in brief: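 Balb/c mice sensitized with OVA/alum i.p. and challenged intranasally with OVA on 3 consecutive days. Compounds given i.p. 2 h before each challenge: neutraligands 350 μmol/kg in PBS/CMC 1%, AMD3100 12.6 μmol/kg, dexamethasone 2.5 μmol/kg. BAL 24 h after the last challenge; absolute eosinophil counts; mean ± SEM, n=6/group.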

Mus musculus [5] = assay: Toxicity in Balb/c mouse model of hypereosinophilia assessed as reduction in spleen weight at 350 umol/kg, ip dosed daily 2 hrs before allergen challenge for 3 days and measured 24 hrs after last dose; type: organism-based; parameters: scale not given: the % may be the effect or the level left; conditions: in vivo
Method in brief: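 Same OVA model with i.p. dosing 2 h before each of the three challenges: neutraligands 350 μmol/kg in PBS/CMC 1%, AMD3100 12.6 μmol/kg, dexamethasone 2.5 μmol/kg. Body and spleen weight loss recorded 24 h after three daily administrations; n=6/group.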

[6] = target: Stromal cell-derived factor 1 (Homo sapiens, UniProt P48061); assay: Binding affinity to CXCL12 (unknown origin) assessed as changes in tryptophan fluorescence intensity
Chain of Stromal cell-derived factor 1 (P48061 whole entry): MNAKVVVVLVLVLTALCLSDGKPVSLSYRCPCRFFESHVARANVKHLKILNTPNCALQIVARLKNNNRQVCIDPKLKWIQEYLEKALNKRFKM
Method in brief: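 Intrinsic Trp fluorescence of CXCL12 (2 μM in Hepes buffer), excitation 285 nm, emission 340 nm, titrated with increasing compound. Kd obtained by fitting a 1:1 binding quadratic model with chemokine fixed at 2 μM. Mean ± SD of three independent experiments.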

[7] = Chemical stability in pH 7.4 PBS buffer assessed as parent compound remaining at 10 uM incubated for 24 hrs by RP-HPLC method; type: physicochemical; conditions: read-out: Stability
Method in brief: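 Compound diluted from DMSO stock to 10 μM final (1% DMSO) in PBS pH 7.4, or in PBS with 10% w/w (2-hydroxypropyl)-β-cyclodextrin. Sampled at t0, 2, 4, 6 and 24 h and injected directly onto RP-HPLC. Percent remaining relative to t0 from peak area.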

[8] = Thermodynamic solubility in pH 7.4 PBS buffer incubated for 24 hrs at 22 degC by HPLC method; type: physicochemical; conditions: read-out: Therm_solubility
Method in brief: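 Powder dissolved to saturation in pH 7.4 PBS (100 mM sodium phosphate, 150 mM NaCl), or in PBS with 10% Cdx, and shaken 24 h. After centrifugation, supernatant quantified by HPLC against a per-compound calibration line prepared from the DMSO stock.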

Mus musculus [9] = assay: Toxicity in Balb/c mouse model of hypereosinophilia assessed as induction of kidney lesions at 350 umol/kg, ip dosed daily 2 hrs before allergen challenge for […] and measured 24 hrs after last dose by Gomori's trichrome staining based histological analysis; type: organism-based; conditions: in vivo
Mus musculus [10] = assay: Inhibition of lymphocytes infiltration in Balb/c mouse model of 8 day model of allergic eosinophilic airway inflammation at 300 nmol/kg dosed intranasally 2 hrs before ovalbumin challenge by hemocytometry; type: functional, organism-based; method in brief: as §1
Mus musculus [11] = assay: Toxicity in Balb/c mouse model of hypereosinophilia assessed as reduction in body weight at 350 umol/kg, ip dosed daily 2 hrs before allergen challenge for 10 days and measured 24 hrs after last dose; type: organism-based; conditions: in vivo
Method in brief: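 Mice given 10 daily administrations at 350 μmol/kg. Monitored for weight loss and for signs of toxicity, including prostration and bristly hair.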

Mus musculus [12] = assay: Toxicity in Balb/c mouse model of hypereosinophilia assessed as induction of heart lesions at 350 umol/kg, ip dosed daily 2 hrs before allergen challenge for […] and measured 24 hrs after last dose by Gomori's trichrome staining based histological analysis; type: organism-based; conditions: in vivo
Mus musculus [13] = assay: Toxicity in Balb/c mouse model of hypereosinophilia assessed as induction of spleen lesions at 350 umol/kg, ip dosed daily 2 hrs before allergen challenge for […] and measured 24 hrs after last dose by Gomori's trichrome staining based histological analysis; type: organism-based; conditions: in vivo
[14] = Stability in presence of GSH assessed as Michael acceptor reactivity by measuring GSH adduct formation after 2 hrs at 37 degC by LC-MS/MS method; type: physicochemical
Method in brief: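 Compound 200 μM with 500 μM reduced GSH in methanol/50 mM carbonate buffer pH 8. Aliquots taken at 1 min and 2 h, diluted 1/40, and analysed by LC-MS/MS for GSH-conjugate formation.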

COc1cc(-c2cc(-c3ccc(Cl)cc3)nc(=O)[nH]2)ccc1O
inhibition in vivo at 0.3 µmol/kg (Mus musculus [1]): 48%
Activity (Mus musculus [2]): Non-Toxic
solubility kinetic at 24 h, 5 µM [3]: > 5 µM
inhibition in vivo at 350 µmol/kg (Mus musculus [4]): 55%
Activity (Mus musculus [5]): 0%
Kd [6]: 0.78 µM
remaining at 24 h, 10 µM [7]: 100%
solubility thermodynamic at 24 h [8]: 36.4 µM (≈ 12 µg/mL)
Activity (Mus musculus [9]): Non-Toxic
inhibition (Mus musculus [10]): inactive
Activity (Mus musculus [11]): Non-Toxic
Activity (Mus musculus [12]): Non-Toxic
Activity (Mus musculus [13]): Non-Toxic
Stability [14]: Stable
